The source of these data is ChEMBL document CHEMBL1135458, “Discovery and biological evaluation of a new family of potent modulators of multidrug resistance: reversal of multidrug resistance of mouse lymphoma cells by new natural jatrophane diterpenoids isolated from Euphorbia species” (2002).

Assay type in all cases: functional
The test system of assay [1] is Lymphoma cell line. The assay is described as follows: Ability to reverse the multidrug resistance (MDR) of mouse Lymphoma cells, FL-1at 2 ug/mL. Set-up: reference not given here. In short, it runs like this: (§1)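 L5178 mouse T-cell lymphoma cells carrying the MDR1 gene (via pHa MDR1/A retrovirus, kept under 60 ng/mL colchicine), with the L5178Y parent line. Cells grown in McCoy's 5A with 10% heat-inactivated horse serum. Cells at 2 × 10^6/mL in serum-free medium were given compound (1.0 mg/mL DMSO stock) for 10 min at room temperature. Rhodamine 123 (5.2 µM final) was then added for 20 min at 37 °C. Cells were washed twice, resuspended in PBS, and read by flow cytometry for FSC, SSC and FL-1.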

The test system of assay [2] is Lymphoma cell line. The assay is described as follows: Ability to reverse the multidrug resistance (MDR) of mouse Lymphoma cells, FL-1at 20 ug/mL. Set-up: reference not given here. In short, it runs like this:
as §1

Assay [3] has as its system Lymphoma cell line. The experiment in a line: Ability to reverse the multidrug resistance (MDR) of mouse Lymphoma cells, by shrinkage (FSC) at 20 ug/mL. The method in brief:
as §1

The subject of assay [4] is Lymphoma cell line. The assay is described as follows: Ability to reverse the multidrug resistance (MDR) of mouse Lymphoma cells, by Granulation (SSC) at 2 ug/mL. In short, it runs like this: as §1
The test system of assay [5] is Lymphoma cell line. The assay is described as follows: Ability to reverse the multidrug resistance (MDR) of mouse Lymphoma cells, by Granulation (SSC) at 20 ug/mL. The method in brief: as §1
Assay [6] concerns Lymphoma cell line. The experiment in a line: Ability to reverse the multidrug resistance (MDR) of mouse Lymphoma cells, fluorescence activity ratio at 2 ug/mL. In short, it runs like this:
(§2)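 Rhodamine 123 accumulation by flow cytometry. MDR1-transduced L5178 mouse lymphoma cells and parental L5178Y cells at 2 × 10^6/mL in serum-free McCoy's 5A. Compound from DMSO stock for 10 min at room temperature, then 5.2 µM rhodamine 123 for 20 min at 37 °C, with two washes. Activity ratio: treated/untreated fluorescence of MDR cells divided by treated/untreated fluorescence of parental cells.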

Assay [7] relates to Lymphoma cell line. The assay is described as follows: Ability to reverse the multidrug resistance (MDR) of mouse Lymphoma cells, fluorescence activity ratio at 20 ug/mL. In short, it runs like this: as §2
The subject of assay [8] is Lymphoma cell line. The experiment in a line: Ability to reverse the multidrug resistance (MDR) of mouse Lymphoma cells, by shrinkage (FSC) at 2 ug/mL. In short, it runs like this:
as §1

In assay [9] the test system is Lymphoma cell line. The experiment in a line: Ability to reverse the multidrug resistance (MDR) of mouse Lymphoma cells, FL-1at 4 ug/mL. The method in brief: as §1
Assay [10] relates to Lymphoma cell line. The experiment in a line: Ability to reverse the multidrug resistance (MDR) of mouse Lymphoma cells, by shrinkage (FSC) at 4 ug/mL. In short, it runs like this:
as §1

For assay [11], the system named is Lymphoma cell line. The experiment in a line: Ability to reverse the multidrug resistance (MDR) of mouse Lymphoma cells, by Granulation (SSC) at 4 ug/mL. The method in brief: as §1
Assay [12] has as its system Lymphoma cell line. The experiment in a line: Ability to reverse the multidrug resistance (MDR) of mouse Lymphoma cells, fluorescence activity ratio at 4 ug/mL. The method in brief: as §2
In assay [13] the test system is Lymphoma cell line. The experiment in a line: Ability to reverse the multidrug resistance (MDR) of mouse Lymphoma cells, FL-1at 5 ug/mL. In short, it runs like this: as §1
Assay [14] concerns Lymphoma cell line. The assay is described as follows: Ability to reverse the multidrug resistance (MDR) of mouse Lymphoma cells, by shrinkage (FSC) at 5 ug/mL. In short, it runs like this: as §1
Assay [15] deals with Lymphoma cell line. The assay is described as follows: Ability to reverse the multidrug resistance (MDR) of mouse Lymphoma cells, by Granulation (SSC) at 5 ug/mL. In short, it runs like this:
as §1

The test system of assay [16] is Lymphoma cell line. The assay is described as follows: Ability to reverse the multidrug resistance (MDR) of mouse Lymphoma cells, fluorescence activity ratio at 5 ug/mL. In short, it runs like this: as §2

As for `C=C1[C@H](OC(C)=O)[C@@H](O)[C@@H](OC(=O)c2cccnc2)C(C)(C)/C=C/[C@H](C)[C@H](OC(C)=O)[C@@]2(O)C[C@@](C)(OC(C)=O)[C@H](OC(=O)c3ccccc3)[C@@H]2[C@H]1OC(C)=O`, the results for the FL-1 in [1] and in assay [2] were 155.62 and 878.14, respectively. The values for the FSC in assay [3] and in [8] were 636.35 and 632.81, respectively. Also, the SSC was found to be 301.64 in assay [4] and 291.38 in [5]. Besides, the Fluorescence activity ratio in assay [6] came to 12.75; in [7], 71.98.

Regarding `C=C1[C@H](OC(=O)C(C)C)[C@@H](O)[C@@H](OC(C)=O)C(C)(C)/C=C/[C@H](C)[C@H](OC(C)=O)[C@@]2(O)C[C@@](C)(OC(C)=O)[C@H](OC(=O)c3ccccc3)[C@@H]2[C@H]1OC(C)=O`, the values for the FL-1 in assay [1] and in assay [9] were 90.12 and 32.37, respectively. In addition, the FSC in assay [10] is reported as 638.02; in [8], 625.31. Besides, the results for the SSC in assay [4] and in [11] were 333.78 and 335.77, respectively. The Fluorescence activity ratio in assay [6] turned out to be 6.3; in assay [12] it was 2.26.

In assay [13], `COc1ccc(CCN(C)CCCC(C#N)(c2ccc(OC)c(OC)c2)C(C)C)cc1OC` (stereo not drawn) [VERAPAMIL] registered an FL-1 of 170.3. The FSC in [14] is 569.63. The SSC in assay [15] is 177.48. In assay [16], the Fluorescence activity ratio was 8.27.

For `C=C1[C@H](OC(C)=O)C[C@@H](OC(=O)c2cccnc2)C(C)(C)/C=C/[C@@H](C)C(=O)[C@@]2(OC(C)=O)C[C@H](C)[C@H](OC(C)=O)[C@@H]2[C@H]1OC(C)=O`, the figures for the FL-1 in assay [1] and in [2] were 423.87 and 906.08, respectively. Moreover, the figures for the FSC in assay [3] and in [8] were 640.31 and 634.95, respectively. Besides, the figures for the SSC in [4] and in assay [5] were 300.61 and 297.54, respectively. Moreover, the Fluorescence activity ratio is 34.74 in assay [6] and 74.27 in assay [7].

Consider `CC(=O)O[C@@H]1[C@@H](OC(C)=O)C(C)(C)/C=C/[C@H](C)[C@H](OC(C)=O)[C@@]2(OC(C)=O)C[C@H](C)[C@H](OC(=O)c3ccccc3)/C2=C\[C@](C)(O)[C@@H]1OC(C)=O`, for which the FL-1 is on record as 37.12 in [1] and 41.9 in [2]. For the same compound, the FSC in [3] stood at 658.03; in assay [8], 641.56. For the same compound, the results for the SSC in [4] and in assay [5] were 166.49 and 175.29, respectively. The Fluorescence activity ratio in assay [6] was 4.31; in [7], 4.86.

For the compound `CC(=O)O[C@@H]1[C@@H](OC(C)=O)C(C)(C)/C=C/[C@H](C)C(=O)[C@@]2(OC(C)=O)C[C@@H](C)[C@H](OC(=O)c3ccccc3)/C2=C\[C@](C)(O)[C@@H]1OC(C)=O`, the FL-1 in assay [1] came to 532.78; in [2] it was 401.98. For the same compound, the FSC in [3] came to 565.55; in assay [8], 562.62. The SSC was 237.88 in [4] and 232.7 in assay [5]. For the same compound, the Fluorescence activity ratio in [6] is listed as 8.87; in assay [7], 6.7.

For `CC(=O)O[C@@H]1[C@@H](OC(C)=O)C(C)(C)/C=C/[C@H](C)C(=O)C2(OC(C)=O)C[C@@](C)(O)[C@H](OC(=O)c3ccccc3)/C2=C\[C@](C)(OC(C)=O)[C@@H]1OC(C)=O` (stereo partly drawn), the FL-1 in [1] worked out at 525.32; in [2] it was 764.3. The FSC in assay [3] is given as 555.8; in assay [8], 558.57. Further, the SSC in [4] is on record as 235.31; in assay [5] it was 231.39. In addition, the values for the Fluorescence activity ratio in assay [6] and in assay [7] were 8.75 and 12.73, respectively.

As to `C=C1[C@H](OC(C)=O)CC(=O)C(C)(C)/C=C/[C@@H](C)C(=O)[C@@]2(OC(C)=O)C[C@@](C)(OC(C)=O)[C@H](OC(C)=O)[C@@H]2[C@H]1OC(C)=O` [ESULATIN B], the FL-1 in assay [1] amounted to 31.47; in assay [2] it was 95.54. Also, the FSC in [3] is 631.19; in assay [8] it was 642.45. In addition, the SSC in [4] came to 313.58; in [5], 307.84. Also, the Fluorescence activity ratio in [6] was found to be 2.58; in [7], 7.83.

With `CC(=O)O[C@@H]1[C@@H](OC(C)=O)C(C)(C)/C=C/[C@H](C)[C@H](OC(C)=O)[C@@]2(OC(C)=O)C[C@@H](C)[C@H](OC(=O)c3ccccc3)[C@@H]2/C=C(\C)[C@@H]1O`, the FL-1 worked out at 180.81 in [1] and 299.93 in assay [2]. For the same compound, the FSC is on record as 654.67 in assay [3] and 653.55 in assay [8]. Besides, the SSC in [4] is given as 165.87; in [5], 167.73. Moreover, the Fluorescence activity ratio in [6] stood at 20.98; in assay [7], 34.79.

`C=C1[C@H](OC(C)=O)[C@@H](OC(C)=O)[C@@H](OC(C)=O)C(C)(C)/C=C/[C@H](C)[C@H](OC(C)=O)[C@@]2(O)C[C@@](C)(OC(C)=O)[C@H](OC(=O)c3ccccc3)[C@@H]2[C@H]1OC(C)=O`: the results for the FL-1 in assay [1] and in assay [2] were 505.23 and 888.3, respectively. Besides, the figures for the FSC in [3] and in assay [8] were 587.54 and 577.39, respectively. For the same compound, the SSC is 239.85 in assay [4] and 239.54 in assay [5]. Also, the Fluorescence activity ratio was 16.77 in assay [6] and 29.48 in assay [7].

Turning to `C=C1[C@H](OC(=O)C(C)C)[C@@H](OC(C)=O)[C@@H](OC(C)=O)C(C)(C)/C=C/[C@@H](C)C(=O)[C@@]2(OC(C)=O)C[C@@](C)(OC(C)=O)[C@H](OC(C)=O)[C@@H]2[C@H]1OC(C)=O`, the FL-1 in assay [1] was found to be 166.44; in assay [2], 444.35. For the same compound, the FSC turned out to be 620.4 in [3] and 589.78 in assay [8]. The SSC in assay [4] is reported as 246.26; in assay [5] it was 254.87. The Fluorescence activity ratio in assay [6] is 5.52; in [7] it was 14.75.

Consider `C=C1[C@H](OC(=O)C(C)C)[C@H](OC(=O)C(C)C)[C@@H](OC(C)=O)C(C)(C)[C@@H]2O[C@H]2[C@@H](C)C(=O)[C@@]2(OC(C)=O)C[C@@](C)(OC(C)=O)[C@H](OC(C)=O)[C@@H]2[C@H]1OC(C)=O`, for which the results for the FL-1 in assay [1] and in [2] were 31.98 and 34.14, respectively. Moreover, the FSC in assay [3] was 667.76; in assay [8], 659.4. Further, the values for the SSC in [4] and in assay [5] were 165.11 and 176.12, respectively. Moreover, the Fluorescence activity ratio in assay [6] came to 3.71; in assay [7] it was 3.96.

Turning to `CC(=O)O[C@@H]1[C@@H](OC(C)=O)C(C)(C)/C=C/[C@H](C)C(=O)[C@@]2(OC(C)=O)C[C@@H](C)[C@H](OC(=O)c3ccccc3)/C2=C\[C@](C)(OC(C)=O)[C@@H]1OC(C)=O`, the FL-1 worked out at 634.88 in assay [1] and 965.2 in assay [2]. The FSC in assay [3] turned out to be 563.73; in assay [8] it was 561.94. In addition, the SSC in [4] is 238.57; in assay [5], 228.49. The figures for the Fluorescence activity ratio in assay [6] and in [7] were 10.57 and 16.08, respectively.

Consider `C=C1[C@H](OC(C)=O)C[C@@H](OC(C)=O)C(C)(C)/C=C/[C@@H](C)C(=O)[C@@]2(OC(C)=O)C[C@@](C)(OC(C)=O)[C@H](OC(C)=O)[C@@H]2[C@H]1OC(C)=O` [ESULATIN D], for which the results for the FL-1 in [1] and in assay [9] were 35.43 and 57.73, respectively. Besides, the figures for the FSC in assay [10] and in [8] were 638.32 and 626.3, respectively. Besides, the SSC is reported as 336.52 in assay [4] and 339.15 in assay [11]. The Fluorescence activity ratio in assay [6] was 2.47; in assay [12], 4.03.
